PABP1 MLLE inh = inhibitors of PABP1 MLLE–PAM2 peptide binding, primary screen, biochemical, fluorescence polarization, FITC-PAM2, GST-MLLE | inhibition, % at 20 µM | Polyadenylate-binding protein 1 (Homo sapiens), P11940 | 0.36% of 360,000 active; in the data active = inhibition above about 35%, passing the limit was not always enough;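 note: plate controls were DMSO wells with GST-MLLE for no effect and wells lacking GST-MLLE protein for full effect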
NS3 helicase inh = inhibitors of HCV NS3 helicase, primary screen, biochemical, Cy5 molecular beacon fluorescence; Hepatitis C virus NS3 helicase; NS3 helicase DNA unwinding; inhibition, % at 10.9 µM; 0.56% of 290,000 active;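 active = inhibition above the mean of all tested compounds plus 3 SD, set per campaign, cut at about 35% in these data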;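 note: 0% = DMSO wells and 100% = thioflavine S control wells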
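Test system: hepatitis C virus NS3 helicase domain fragment enzyme. Also added: annealed dual-labelled DNA beacon duplex, ATP-started. Timing: 60 min unwinding reaction at 25 °C after ATP addition. Technique: Cy5 fluorescence. Measure: % inhibition of unwinding.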
eIF4H inh = human eIF4H binding inhibitors, primary screen, translation initiation inhibitor project, biochemical, uHTS, fluorescence polarization; inhibition, % at 35 µM; 0.94% of 290,000 active; Eukaryotic translation initiation factor 4H (Homo sapiens), Q15056; eIF4H fluorescence polarization binding assay;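 note: calls also rest on retests at 20 µM and on dose response follow-up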
HCV core dimer = inhibitors of HCV core protein dimerization, primary screen, biochemical, TR-FRET, high-throughput; inhibition, % at 5 µM; AID 1899, 2009; 0.33% of 300,000 active; TR-FRET GST/Flag-core106 dimerization, 1536-well;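 active = inhibition above the mean of all tested compounds plus 3 SD, set per screening campaign, cut at about 45% in these data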
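Assay system: GST-tagged and Flag-tagged HCV core protein residues 1-106 / Times: compound-protein-antibody incubation 4 h at 22.5 °C / Signal: time-resolved FRET, ex 340 nm, em 617 and 671 nm / Evaluation: % inhibition based on acceptor/donor emission ratio / Benchmarks: wells lacking GST-core106 and wells with excess unlabelled core106 / Repeats: singlicate, one well per compound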
PABP FP inh = PABP poly(A) RNA binding inhibitors, primary screen, biochemical, fluorescence polarization, uHTS. Polyadenylate-binding protein 1 (Homo sapiens), P11940. inhibition, % at 35 µM. 1% of 290,000 active. AID 2014, 2009;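 note: calls also rest on retests at 20 µM and on dose response follow-up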
FID counter = compounds displacing fluorescent DNA intercalator, primary screen, artefact control for HCV NS3 helicase inhibitor project, biochemical, FID fluorescence. DNA fluorescent intercalator displacement. inhibition, % at 7.9 µM. 0.17% of 290,000 active. AID 1845, 2009; in the data active = inhibition above about 37%;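 note: 0% = vehicle and 100% = reference compound; higher means more ethidium bromide displaced from hairpin DNA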
Numbers without * were called inactive. Sampled rows, rich in hits. Any-hit rate of the full collection: about 2%. Unless noted, the rule behind the calls is not given here.

For CC(=O)Nc1ccc(-c2csc(NC(=O)C3CC(=O)N(c4ccc5c(c4)OCCO5)C3)n2)cc1 (centres undefined) the results were PABP1 MLLE inh 19, NS3 helicase inh 4, eIF4H inh 60*, HCV core dimer 20, PABP FP inh 59* and FID counter -27.
C[C@H](CO)N1C[C@H](C)[C@@H](CN(C)S(=O)(=O)c2cccc(F)c2)Oc2ncc(Br)cc2C1=O was read as PABP1 MLLE inh 0.
For Cc1cc(C2=CC(=O)C[C@H](c3ccc(F)cc3)C2)ccc1F the results were PABP1 MLLE inh 8.
CC(C)CN(Cc1cc2ccccc2[nH]c1=O)C(=O)c1cccnc1 was read as PABP1 MLLE inh 10, NS3 helicase inh -1, eIF4H inh -11, HCV core dimer 2, PABP FP inh -2 and FID counter -9.
`CCNC(=O)C1(C)CCCN(CCOc2ccc(Cl)cc2)C1` (centres undefined) gave PABP1 MLLE inh 9.
`O=C(CCc1ccccc1)N1CCN(C(=O)CCc2ccccc2)CC1` gave PABP1 MLLE inh 11.
For Cc1ccc(-c2nc3cnccn3c2Nc2c(C)cccc2C)o1 the results were PABP1 MLLE inh 39*, NS3 helicase inh 2, eIF4H inh 10, HCV core dimer 0, PABP FP inh 15 and FID counter -10.
Cc1nc2scc(-c3ccccc3)c2c(=O)n1N=C1C=CC(=O)C=C1 was read as NS3 helicase inh 4, eIF4H inh 71*, PABP FP inh 20* and FID counter -22.
Cc1[nH]c2c(C)cccc2c1CCNC(=O)c1ccc2c(c1[N+](=O)[O-])C(=O)c1ccccc1C2=O was read as PABP1 MLLE inh -9, NS3 helicase inh -4, eIF4H inh 9, HCV core dimer 60*, PABP FP inh 14 and FID counter 7.
`COC(=O)c1cc(O)cc(OC)c1Oc1cc(C)cc(O)c1C(=O)O` gave PABP1 MLLE inh -4, eIF4H inh 90*, HCV core dimer 0 and PABP FP inh 74*.
C=CCNC(=O)CSc1nnc(-c2ccccn2)n1Cc1ccccc1 was read as PABP1 MLLE inh 5, NS3 helicase inh -14, eIF4H inh inconclusive, HCV core dimer -2, PABP FP inh 52* and FID counter -10.
Cc1cc2c(NC(=O)Nc3ccccc3)cccc2nn1 was read as PABP1 MLLE inh 3, NS3 helicase inh 7, eIF4H inh 4, HCV core dimer 1, PABP FP inh 20 and FID counter -3.
Screening CCOc1ccc(NC(=O)/C(C#N)=C/c2cn(CC(=O)O)c3ccccc23)cc1 returned PABP1 MLLE inh -12, NS3 helicase inh 34, eIF4H inh -1, PABP FP inh -1 and FID counter -28.
`O=c1oc2cc([N+](=O)[O-])ccc2nc1/C=C(\O)c1cccc(Br)c1` gave PABP1 MLLE inh -5, NS3 helicase inh 14, eIF4H inh 8, HCV core dimer -9, PABP FP inh 12 and FID counter -9.
For CC(/C=N/n1c(-c2ccc(C)cc2)n[nH]c1=S)=C\c1ccco1 the results were PABP1 MLLE inh -52, NS3 helicase inh 27, eIF4H inh 42, HCV core dimer 37, PABP FP inh 13 and FID counter -11.
`CSc1nsc(SCC(=O)NCc2ccccc2)n1` gave PABP1 MLLE inh 40*, NS3 helicase inh 10, eIF4H inh 5, HCV core dimer -2, PABP FP inh 2 and FID counter 0.
Screening O=C(CSc1nc2ccccc2s1)c1cc2ccccc2o1 returned PABP1 MLLE inh -10, NS3 helicase inh 10, eIF4H inh 60*, HCV core dimer 8, PABP FP inh 103* and FID counter -11.

Compound activity: PubChem BioAssay, several laboratories
